The list is not random: actives were taken first. Their share in the collection is about 2.1%.
FXIa inh 1536: factor XIa (human) inhibition; P03951; purified FXIa, Boc-Glu-Ala-Arg-AMC fluorogenic substrate; inhibition, % at 5 µM; 220,000 compounds, 0.14% hits;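 active = inhibition of at least 40%; inactive = inhibition below 40%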;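 also: fluorescence of freed AMC excited at 355 nm; 0% = enzyme without compound and 100% = no enzyme blank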
KLK5 inh: blocks human kallikrein 5 protease activity | Q9Y337 | recombinant hK5, fluorogenic AMC substrate cleavage | inhibition, % at 5 µM | 210,000 compounds, 0.59% hits | AID 873;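 active = inhibition of 40% or more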;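 also: 0% = enzyme controls without compound and 100% = no-enzyme blanks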
Target sequence (Q9Y337 67-293 limits assumed): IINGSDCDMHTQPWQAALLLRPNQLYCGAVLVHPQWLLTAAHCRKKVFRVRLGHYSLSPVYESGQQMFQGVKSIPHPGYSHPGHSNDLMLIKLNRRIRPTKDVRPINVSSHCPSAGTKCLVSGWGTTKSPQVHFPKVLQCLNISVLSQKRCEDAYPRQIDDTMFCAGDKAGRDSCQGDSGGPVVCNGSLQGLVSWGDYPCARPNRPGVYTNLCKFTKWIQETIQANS
FXIIa inh 1536: factor XIIa (human) inhibition. P00748. purified FXIIa, Boc-QGR-AMC fluorogenic substrate, 2 h. inhibition, % at 5 µM. 220,000 compounds, 0.3% hits; in the data active = inhibition above about 40%;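 also: 0% = enzyme with no compound and 100% = blank without enzyme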
Thrombin inh: thrombin (human) inhibition; alpha-thrombin, Boc-VPR-AMC fluorogenic substrate cleavage; inhibition, % at 5 µM; AID 1046; 220,000 compounds, 0.26% hits; P00734;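 active = inhibition at or above 40%; inactive = inhibition below 40%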;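 also: 0% = enzyme with no compound and 100% = wells without enzyme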
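Test system: human alpha-thrombin; medium: pH 7.5 Tris-saline with Tween 20; times: reaction at room temperature; signal: AMC fluorescence at 355 nm excitation and 460 nm emission; also added: Boc-VPR-AMC substrate, 15 µM final; dosing: one concentration per compound, 5 µM, with 0.2% DMSO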
EP2 modulator: EP2 receptor (human) modulation; P43116; EP2-expressing cells, cAMP HTRF FRET, PGE2 co-stimulation; induction, % at 25 µM; 260,000 compounds, 0.83% hits;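 active = compounds whose cAMP rise, as percent of the full-agonist control response, exceeds 60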;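 also: rat C6 glioma line stably carrying human EP2 under a CMV promoter; the protocol text gives 20 µM as final concentration; 100% = response of wells given 1 µM PGE2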
PGE2 EP2 inh: EP2 receptor (human) inhibition. P43116. C6 glioma cells expressing human EP2, cAMP TR-FRET; cells stimulated with saturating PGE2. inhibition, % at 25 µM. 260,000 compounds, 0.52% hits. AID 1422;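 active = percent inhibition above 40 after rounding to a whole number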;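 also: rat C6 glioma host cells with rolipram phosphodiesterase inhibitor present; the protocol text gives 20 µM as final concentration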
* hit, by the source's call.

For C/C(=N\Nc1nc(N2CCOCC2)nc(N2CCOCC2)n1)c1cccs1 the results were FXIa inh 1536 -1, KLK5 inh -3, FXIIa inh 1536 11, Thrombin inh -8, EP2 modulator 7 and PGE2 EP2 inh 6.
Screening Cc1c(Cl)cnc(NC(=O)COC(=O)c2ccc3c(c2)OCO3)c1Cl returned FXIa inh 1536 10, KLK5 inh 41*, FXIIa inh 1536 13, Thrombin inh 27, EP2 modulator -12 and PGE2 EP2 inh 3.
For COc1ccccc1NC(=O)C(NC(=O)OC(C)(C)C)C(C)OCc1ccccc1 (stereo not given) the results were FXIa inh 1536 -2, KLK5 inh 4, FXIIa inh 1536 -3, Thrombin inh 0, EP2 modulator 63* and PGE2 EP2 inh 4.
COc1ccc(Cl)cc1NC(=O)Nn1cnnc1 was read as FXIa inh 1536 -20, KLK5 inh 5, FXIIa inh 1536 4, Thrombin inh -5, EP2 modulator 4 and PGE2 EP2 inh 12.
COc1cc(O)c(CC=C(C)C)c(O)c1C(=O)CCc1ccc(O)cc1 was read as FXIa inh 1536 0, KLK5 inh 3, FXIIa inh 1536 14, Thrombin inh 5, EP2 modulator -4 and PGE2 EP2 inh 76*.
Cc1nc2ccc3ccccc3c2s1 was read as EP2 modulator -115 and PGE2 EP2 inh 12.
COc1ccc(C)cc1NC(=O)c1ccc(S(=O)(=O)N2CCOCC2)cc1 was read as FXIa inh 1536 0, KLK5 inh 0, FXIIa inh 1536 4, Thrombin inh -6, EP2 modulator -23 and PGE2 EP2 inh 9.
CCOC(=O)c1[nH]c2ccccc2c1NC(=S)Nc1ccccc1 was read as FXIa inh 1536 6, KLK5 inh -9, FXIIa inh 1536 15, Thrombin inh 43* and EP2 modulator 30.
COCCn1c(=O)n(CC(=O)Nc2cccc(OC)c2)c2cccnc21 was read as EP2 modulator 5.
Cc1ccc2c(c1)C(=O)CC1(CCN(CC(=O)c3ccc4c(c3)OCCO4)CC1)O2 was read as EP2 modulator -79 and PGE2 EP2 inh 9.
Cc1cc(C)cc(NC(=O)CCN2CCCC(C)C2)c1 (stereo not given) was read as EP2 modulator -21 and PGE2 EP2 inh 14.
Screening CC(=O)c1ccc2c(c1)N(C)c1ccccc1S2 returned FXIa inh 1536 16, KLK5 inh 41*, FXIIa inh 1536 21, Thrombin inh 17, EP2 modulator -49 and PGE2 EP2 inh 10.
For Cc1ccc2cc(CN(Cc3nnnn3CC3CCCO3)C3CCCC3)c(=O)[nH]c2c1C (stereo not given) the results were EP2 modulator -14 and PGE2 EP2 inh 13.
Screening Cn1c(SCC(=O)Nc2ccc3c(c2)OCCO3)nnc1-c1ccccc1 returned EP2 modulator -31 and PGE2 EP2 inh 13.
For COc1ccc(OCC(=O)Nc2sc3c(c2C#N)CCCCC3)cc1 the results were EP2 modulator -26 and PGE2 EP2 inh 10.
For COC(=O)c1sccc1NC(=O)CSc1cccc(Cl)c1Cl the results were FXIa inh 1536 -17, KLK5 inh -7, FXIIa inh 1536 -15, Thrombin inh 0 and EP2 modulator 61*.
COc1cc2c(cc1OC)-c1cc(=Nc3c(C)cc(C)cc3C)n(C)c(=O)n1CC2 was read as EP2 modulator 67* and PGE2 EP2 inh 6.
Oc1ccc(-c2nc3ccccc3s2)cc1 was read as FXIa inh 1536 -7, KLK5 inh -8, FXIIa inh 1536 -1, Thrombin inh 42*, EP2 modulator -43 and PGE2 EP2 inh 8.
`CC12CN3CC(C)(CN(C1)C3c1cc(Br)ccc1O)C2=O` (stereo not given) gave FXIa inh 1536 5, KLK5 inh -8, FXIIa inh 1536 -2, Thrombin inh -2, EP2 modulator 8 and PGE2 EP2 inh 7.
Screening CCN1CCN(C(=O)CN(c2ccc(Cl)c(C(F)(F)F)c2)S(C)(=O)=O)CC1 returned EP2 modulator 20 and PGE2 EP2 inh 11.
COc1ccc2c(c1)C(=NO)c1cc(OC)ccc1-2 was read as FXIa inh 1536 5, KLK5 inh 5, FXIIa inh 1536 18, Thrombin inh 8, EP2 modulator -17 and PGE2 EP2 inh 14.
`N#Cc1c(NC(=O)C(F)(F)F)sc2c3c(=O)c4ccccc4c(=O)c=3oc3ccccc3c12` gave EP2 modulator -6 and PGE2 EP2 inh 42*.

Bioassay records as filed in PubChem.
